In ChEMBL document CHEMBL1156597, “Structure-activity relationship of kahalalide F synthetic analogues” (J Med Chem, 2008):

Columns and labels:
SK-MEL-28 = experiment: Cytotoxicity against human SK-MEL-28 cells after 48 hrs by SRB assay; format: functional, cell-based; conditions: Homo sapiens, SK-MEL-28, 48 h; for GI50: read-out: GI50; for CC50: read-out: LC50 (the source's name)
Summary of the method: (§1)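 Cells grown in RPMI 1640 with 10% FBS and penicillin/streptomycin at 37 °C and 5% CO₂, trypsinized, then seeded at 5 × 10³/well. After 18 h drug-free attachment, samples in DMSO/EtOH/PBS (0.5:0.5:99) were added for 48 h continuous exposure. Cells were fixed with cold TCA (1 h, 4 °C) and stained with SRB (10 min). Tris-solubilized stain read at 490 nm. Triplicate wells, mean ± SD; GI₅₀ derived.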

LoVo [1] = experiment: Cytotoxicity against human LoVo cells after 48 hrs by SRB assay; format: functional; conditions: for CC50: read-out: LC50 (the source's name)
[2] = Cytotoxicity against human IGROV cells after 48 hrs by SRB assay; format: functional; conditions: for CC50: read-out: LC50 (the source's name); summary of the method: as §1
LoVo [3] = experiment: Cytotoxicity against human doxorubicin resistant LoVo cells after 48 hrs by SRB assay; format: functional; conditions: for CC50: read-out: LC50 (the source's name); summary of the method: as §1
HeLa = experiment: Cytotoxicity against human HeLa cells after 48 hrs by SRB assay; format: functional; conditions: for CC50: read-out: LC50 (the source's name); summary of the method: as §1
[4] = Cytotoxicity against human IGROV-ET cells after 48 hrs by SRB assay; format: functional; conditions: for CC50: read-out: LC50 (the source's name); summary of the method: as §1
K562 = experiment: Cytotoxicity against human K562 cells after 48 hrs by SRB assay; format: functional; conditions: K562, 48 h; for CC50: read-out: LC50 (the source's name); summary of the method: as §1
HT-29 = experiment: Cytotoxicity against human HT29 cells after 48 hrs by SRB assay; format: functional, cell-based; conditions: Homo sapiens, HT-29, 48 h; read-out: LC50 (the source's name); summary of the method: as §1
SK-BR-3 = experiment: Cytotoxicity against human SKBR3 cells after 48 hrs by SRB assay; format: functional; conditions: SK-BR-3, 48 h; for CC50: read-out: LC50 (the source's name); summary of the method: as §1
PANC-1 = experiment: Cytotoxicity against human PANC1 cells after 48 hrs by SRB assay; format: functional; conditions: PANC-1, 48 h; for CC50: read-out: LC50 (the source's name); summary of the method: as §1
A549 = experiment: Cytotoxicity against human A549 cells after 48 hrs by SRB assay; format: functional, cell-based; conditions: Homo sapiens, A549, 48 h; summary of the method: as §1
[5] = Cytotoxicity against human HeLa-APL cells after 48 hrs by SRB assay; format: functional; summary of the method: as §1
LNCaP = experiment: Cytotoxicity against human LNcaP cells after 48 hrs by SRB assay; format: functional; conditions: for CC50: read-out: LC50 (the source's name); summary of the method: as §1
DU-145 = experiment: Cytotoxicity against human DU145 cells after 48 hrs by SRB assay; format: functional, cell-based; conditions: Homo sapiens, DU-145, 48 h; for GI50: read-out: GI50; for CC50: read-out: LC50 (the source's name); summary of the method: as §1

SMILES	TGI (SK-MEL-28) [nM]	GI50 (SK-MEL-28) [nM]	CC50 (SK-MEL-28) [nM]	CC50 (LoVo [1]) [nM]	CC50 [2] [nM]	CC50 (LoVo [3]) [nM]	GI50 (HeLa) [nM]	TGI (HeLa) [nM]	CC50 (HeLa) [nM]	GI50 [4] [nM]	GI50 ([4]; read-out: GI50) [nM]	CC50 [4] [nM]	GI50 (K562) [nM]	TGI (K562) [nM]	CC50 (K562) [nM]	CC50 (HT-29) [nM]	CC50 (SK-BR-3) [nM]	GI50 (PANC-1) [nM]	TGI (PANC-1) [nM]	CC50 (PANC-1) [nM]	further results
C/C=C1\NC(=O)[C@H](Cc2ccccc2)NC(=O)[C@@H](C(C)C)NC(=O)[C@@H]([C@H](C)CC)NC(=O)[C@H](NC(=O)[C@H](NC(=O)[C@H](CCCN)NC(=O)[C@H]2CCCN2C(=O)[C@H](NC(=O)[C@@H](NC(=O)[C@@H](NC(=O)[C@@H](CCCN)NC(=O)CCCC(C)C)[C@@H](C)O)C(C)C)C(C)C)[C@H](C)CC)[C@H](C)OC(=O)[C@H](C(C)C)NC1=O	1150	1140	1160	330	382	296	1370	1400	1030	806	103	559	877	1120	1910	4270	907	1420	1240	1760	GI50 [2]: 630 nM; GI50 ([2]; read-out: GI50): 1130 nM; TGI (SK-BR-3): 1770 nM; GI50 (SK-BR-3; read-out: GI50): 1720 nM; GI50 (A549): 888 nM; LC50 (A549): 3840 nM; GI50 (A549; read-out: GI50): 747 nM; GI50 [5]: 1100 nM; LC50 (concentration giving 50% net cell kill) [5]: 965 nM; TGI [5]: 1070 nM; GI50 (LNCaP): 853 nM; TGI (LNCaP): 1170 nM; CC50 (LNCaP): 950 nM; TGI (DU-145): 1270 nM; GI50 (DU-145): 1160 nM; CC50 (DU-145): 1170 nM
C/C=C1\NC(=O)[C@H](Cc2ccccc2)NC(=O)[C@@H](C(C)C)NC(=O)[C@@H]([C@H](C)CC)NC(=O)[C@H](NC(=O)[C@H](NC(=O)[C@H](CCCN)NC(=O)[C@H]2CCCN2C(=O)[C@H](NC(=O)[C@@H](NC(=O)[C@H](C)NC(=O)[C@H](NC(=O)CCCC(C)C)C(C)C)C(C)C)C(C)C)[C@H](C)CC)[C@H](C)OC(=O)[C@H](C(C)C)NC1=O	1190	1240	1150	338	503	306	1270	1120	998	808	1230	561	822	1610	1970	437	371	1160	1420	1810	GI50 (LoVo [1]): 2050 nM; TGI (LoVo [1]): 2070 nM; GI50 (LoVo [3]): 1080 nM; TGI (LoVo [3]): 1190 nM; GI50 (A549): 585 nM; LC50 (A549): 4930 nM; GI50 (A549; read-out: GI50): 641 nM; GI50 [5]: 1280 nM; LC50 (concentration giving 50% net cell kill) [5]: 873 nM; TGI [5]: 1060 nM; GI50 (LNCaP): 1380 nM; TGI (LNCaP): 1160 nM; CC50 (LNCaP): 967 nM; TGI (DU-145): 1250 nM; GI50 (DU-145): 1420 nM; CC50 (DU-145): 1100 nM
